# From ChEMBL document CHEMBL1921714, “Discovery of aminobenzyloxyarylamides as κ opioid receptor selective antagonists: application to preclinical development of a κ opioid receptor antagonist receptor occupancy tracer” (J Med Chem, 2011)
# Activity calls are given as the source filed them. The rule behind the calls is not given here.
# Legend:
# [1] = target: T1, Delta-type opioid receptor (Homo sapiens, UniProt P41143); assay: Agonist activity at human opioid delta receptor expressed in HEK293 cells assessed as stimulation of [35S]-GTPgammaS binding at 10 uM; format: functional, cell-based
# T1 sequence (P41143 whole entry): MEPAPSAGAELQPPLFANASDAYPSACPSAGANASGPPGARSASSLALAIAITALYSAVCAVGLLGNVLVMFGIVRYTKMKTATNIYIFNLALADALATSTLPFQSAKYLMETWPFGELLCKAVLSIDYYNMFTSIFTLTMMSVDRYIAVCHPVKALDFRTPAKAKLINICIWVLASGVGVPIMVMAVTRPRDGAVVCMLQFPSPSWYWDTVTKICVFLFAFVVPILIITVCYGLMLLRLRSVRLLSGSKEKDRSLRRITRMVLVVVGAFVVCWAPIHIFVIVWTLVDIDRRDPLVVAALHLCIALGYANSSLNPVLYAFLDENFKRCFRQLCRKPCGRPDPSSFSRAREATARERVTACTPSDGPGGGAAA
# In short: (§1)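 Agonist mode: membranes from CHO (κ, μ) or HEK293 (δ) cells expressing cloned human receptors, no agonist added, tested at up to 10 μM. [35S]GTP-γ-S (0.5 nM final) binding in HEPES pH 7.4, MgCl2, NaCl, EDTA, DTT, 200 μM GDP. Read by WGA SPA beads after 2 h (δ) or 4 h (κ, μ) at room temperature, then 4 °C overnight.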
# Mu-type opioid receptor [2] = target: T2, Mu-type opioid receptor (Homo sapiens, UniProt P35372); assay: Agonist activity at human opioid mu receptor expressed in CHO cells assessed as stimulation of [35S]-GTPgammaS binding at 10 uM; format: functional, cell-based; in short: as §1
# T2 sequence (P35372 whole entry): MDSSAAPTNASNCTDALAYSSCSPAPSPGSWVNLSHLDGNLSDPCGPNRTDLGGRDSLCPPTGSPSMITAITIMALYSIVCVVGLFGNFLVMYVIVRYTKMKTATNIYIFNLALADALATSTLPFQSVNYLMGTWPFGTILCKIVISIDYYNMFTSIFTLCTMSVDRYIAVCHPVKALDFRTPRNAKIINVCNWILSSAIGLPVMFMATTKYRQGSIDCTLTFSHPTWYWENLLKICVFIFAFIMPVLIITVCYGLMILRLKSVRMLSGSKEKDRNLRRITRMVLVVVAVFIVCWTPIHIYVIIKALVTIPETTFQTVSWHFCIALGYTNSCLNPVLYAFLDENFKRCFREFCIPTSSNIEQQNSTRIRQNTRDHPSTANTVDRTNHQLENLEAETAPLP
# [3] = target: T3, Kappa-type opioid receptor (Homo sapiens, UniProt P41145); assay: Agonist activity at human opioid kappa receptor expressed in CHO cells assessed as stimulation of [35S]-GTPgammaS binding at 10 uM; format: functional, cell-based; in short: as §1
# T3 sequence (P41145 whole entry): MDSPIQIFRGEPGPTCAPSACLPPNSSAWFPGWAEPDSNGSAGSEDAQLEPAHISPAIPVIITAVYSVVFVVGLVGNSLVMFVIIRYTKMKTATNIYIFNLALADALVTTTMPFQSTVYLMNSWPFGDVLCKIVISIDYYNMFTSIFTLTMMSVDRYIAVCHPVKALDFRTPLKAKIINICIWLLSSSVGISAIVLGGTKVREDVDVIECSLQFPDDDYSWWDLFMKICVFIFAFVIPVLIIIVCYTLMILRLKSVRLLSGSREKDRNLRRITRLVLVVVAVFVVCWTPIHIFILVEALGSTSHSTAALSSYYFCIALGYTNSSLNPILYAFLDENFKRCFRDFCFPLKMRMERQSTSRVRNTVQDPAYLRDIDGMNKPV
# Mu-type opioid receptor [4] = target: T2, Mu-type opioid receptor; assay: Displacement of [3H]diprenorphine from human opioid mu receptor expressed in CHO cells after 120 mins by scintillation counting; format: cell-based
# In short: (§2)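 11-point curves, 0.01 nM–1 μM final. 120 min at 22 °C, then filtration and scintillation counting. Nonspecific binding set by 10 μM naltrexone. Four-parameter IC50; Ki by Cheng–Prusoff.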
# [5] = target: T1, Delta-type opioid receptor; assay: Displacement of [3H]diprenorphine from human opioid delta receptor expressed in HEK293 cells after 120 mins by scintillation counting; format: cell-based; in short: as §2
# [6] = target: T3, Kappa-type opioid receptor; assay: Displacement of [3H]diprenorphine from human opioid kappa receptor expressed in CHO cells after 120 mins by scintillation counting; format: cell-based; in short: as §2
# [7] = target: T3, Kappa-type opioid receptor; assay: Antagonist activity at human opioid kappa receptor expressed in CHO cells assessed as inhibition of U69593-induced [35S]GTP-gamma-S binding after 4 hrs by scintillation counting; format: functional, cell-based
# CHO [8] = assay: Selectivity ratio of Ki for human opioid mu receptor expressed in CHO cells to Ki for human opioid kappa receptor expressed in CHO cells; format: cell-based
# HEK293 [9] = assay: Selectivity ratio of Ki for human opioid delta receptor expressed in HEK293 cells to Ki for human opioid kappa receptor expressed in CHO cells; format: cell-based
# [10] = target: T1, Delta-type opioid receptor; assay: Antagonist activity at human opioid delta receptor expressed in HEK293 cells assessed as inhibition of DPDPE-induced [35S]GTP-gamma-S binding after 4 hrs by scintillation counting; format: functional, cell-based
# HEK293 [11] = assay: Selectivity ratio of Kb for human opioid delta receptor expressed in HEK293 cells to Kb for human opioid kappa receptor expressed in CHO cells; format: cell-based
# In short: (§3)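 Kb ratios from antagonist [35S]GTP-γ-S SPA on CHO (κ, μ) or HEK293 (δ) membranes. Agonists at about 80% maximal: U69,593 300 nM (κ), DAMGO 1 μM (μ), DPDPE 30 nM (δ). 11-point curves, top 1 or 10 μM. Nonspecific binding: NorBNI, naltrexone or naltriben, each 10 μM. Kb = IC50/(1+D/EC50); geometric means with SEM.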
# CHO [12] = assay: Selectivity ratio of Kb for human opioid mu receptor expressed in CHO cells to Kb for human opioid kappa receptor expressed in CHO cells; format: cell-based; in short: as §3
# Mu-type opioid receptor [13] = target: T2, Mu-type opioid receptor; assay: Antagonist activity at human opioid mu receptor expressed in CHO cells assessed as inhibition of DAMGO-induced [35S]GTP-gamma-S binding after 4 hrs by scintillation counting; format: functional, cell-based
# Striatum [14] = assay: Drug uptake in rat striatum at 1 ug/kg, iv measured after 40 mins by LC/MS-MS analysis; format: ADME, organism-based; conditions: in vivo, 0.001 mg/kg
# In short: (§4)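 Groups of four rats received a single iv tracer dose and were killed 20 or 40 min later. Striatum was weighed, homogenized in 4 volumes acetonitrile/0.1% formic acid and centrifuged. The supernatant was diluted and analysed by LC/MS/MS against standards spiked into naive rat brain. %SUV = tissue amount/injected dose × 100.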
# Striatum [15] = assay: Drug uptake in rat striatum at 1.5 ug/kg, iv measured after 40 mins by LC/MS-MS analysis; format: ADME, organism-based; conditions: in vivo, 0.0015 mg/kg
# In short: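 Groups of four rats received a single iv tracer dose and were killed 20 or 40 min later. Striatum was weighed, sonicated in 4 volumes of acetonitrile with 0.1% formic acid, and centrifuged. The supernatant was diluted with water and analysed by C18 LC/MS/MS (precursor-to-product ion transition) against standards spiked into naive rat brain. %SUV = (tissue amount / injected dose) × 100.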
# Nucleic Acid [16] = assay: Ratio of drug uptake in striatum to cerebellum in rat at 1.5 ug/kg, iv measured after 40 mins by LC/MS/MS analysis; format: ADME, organism-based; conditions: in vivo, 0.0015 mg/kg
# In short: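 Rats (groups of four) given a single iv tracer dose, killed 20 or 40 min later. Striatum and cerebellum weighed, homogenised by ultrasonic probe in four volumes acetonitrile with 0.1% formic acid, centrifuged, supernatant diluted with water. Read-out is LC/MS/MS on C18 column monitoring precursor-to-product transitions, quantified against standards spiked into untreated rat brain. Binding potential = (striatum/cerebellum) − 1.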
# Striatum [17] = assay: Drug uptake in rat striatum at 30 ug/kg, iv measured after 40 mins by LC/MS-MS analysis; format: ADME, organism-based; conditions: in vivo, 0.03 mg/kg; in short: as §4
# Nucleic Acid [18] = assay: Ratio of drug uptake in striatum to cerebellum in rat at 30 ug/kg, iv measured after 40 mins by LC/MS/MS analysis; format: ADME, organism-based; conditions: in vivo, 0.03 mg/kg
# In short: (§5)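 Groups of four rats were given iv tracer and killed 20 or 40 min after dosing. Striatum (total binding) and cerebellum (nonspecific, null region) were extracted in acetonitrile/0.1% formic acid and quantified by LC/MS/MS. Binding potential was calculated as (striatum/cerebellum concentration) − 1.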
# Striatum [19] = assay: Drug uptake in rat striatum at 3 ug/kg, iv measured after 40 mins by LC/MS-MS analysis; format: ADME, organism-based; conditions: in vivo, 0.003 mg/kg; in short: as §4
# Rattus norvegicus [20] = assay: Antinociceptive activity in po dosed rat assessed as reversal of agonist […]-induced pain by formalin test; format: functional
# Rattus norvegicus [21] = assay: In vivo receptor occupancy of opioid kappa in iv dosed rat striatum after 40 mins by 3-Chloro-4-[4-[ [ (2S)-2-(3-pyridyl)pyrrolidin-1-yl]methyl]phenoxy]- benzamide displacement assay; format: functional
# Rattus norvegicus [22] = assay: Reversal of […] in po dosed rat; format: functional
# Nucleic Acid [23] = assay: Ratio of drug uptake in striatum to cerebellum in rat at 3 ug/kg, iv measured after 40 mins by LC/MS/MS analysis; format: ADME, organism-based; conditions: in vivo, 0.003 mg/kg; in short: as §5
Structure (SMILES),Activity [1],Activity (Mu-type opioid receptor [2]),Activity [3],Ki (Mu-type opioid receptor [4]) [µM],Ki [5] [µM],Ki [6] [µM],Kb [7] [µM],Ratio Ki (CHO [8]),Ratio Ki (HEK293 [9]),Kb [10] [µM],Ratio (HEK293 [11]),Ratio (CHO [12]),Kb (Mu-type opioid receptor [13]) [µM],also measured
CC(C)[C@@H](CN1CC[C@@](C)(c2cccc(O)c2)[C@@H](C)C1)NC(=O)[C@H]1Cc2ccc(O)cc2CN1,inactive,inactive,inactive,,,,,,,,,,,
CC1(C)CN(Cc2ccc(Oc3ccc(C(N)=O)cn3)cc2)C1c1ccccc1 (racemic),inactive,inactive,inactive,0.0527,> 0.5,0.00141,,,,,,,,
Cc1cc(C)cc([C@H]2CCCN2Cc2ccc(Oc3ccc(C(N)=O)cc3F)cc2)c1,inactive,inactive,inactive,0.101,0.165,0.014,0.0448,7,12,0.22,5,2,0.0696,
CC1(C)CN(Cc2ccc(Oc3ccc(C(N)=O)cn3)cc2)[C@@H]1c1ccccc1,inactive,inactive,inactive,0.0431,> 0.5,0.00105,0.00246,,,0.338,137,15,0.0366,SUV (Striatum [14]): 270%
NC(=O)c1ccc(Oc2ccc(CN3CCCC3c3ccccc3)cc2)nc1 (racemic),inactive,inactive,inactive,0.232,> 0.5,0.00921,0.017,25,> 50,0.635,37,9,0.15,
COC(=O)N1CCN(C(=O)Cc2ccc(Cl)c(Cl)c2)[C@H](CN2CCCC2)C1,inactive,inactive,inactive,0.0347,0.422,0.000502,,69,841,,,,,SUV (Striatum [15]): 50%; Ratio (Nucleic Acid [16]): 1.5
NC(=O)c1ccc(Oc2ccc(CNCc3ccccc3)cc2)nc1,inactive,inactive,inactive,0.00243,0.0276,0.00178,0.00433,1,16,0.0603,14,1,0.0038,
NC(=O)c1ccc(Oc2ccc(CN3CCCC3c3cccnc3)cc2)c(Cl)c1 (racemic),inactive,inactive,inactive,0.0315,0.251,0.000622,,51,404,,,,,
NC(=O)c1ccc(Oc2ccc(CN3CCC[C@@H]3c3cccnc3)cc2)c(Cl)c1,inactive,inactive,inactive,> 0.5,> 0.5,0.0449,,> 11,> 11,,,,,
CC1(C)CN(Cc2ccc(Oc3ccc(C(N)=O)cn3)cc2)[C@H]1c1ccccc1,inactive,inactive,inactive,0.107,> 0.5,0.0267,0.0152,,,> 1,> 65,3,0.0438,
Cc1cc(C)cc([C@@H]2CCCN2Cc2ccc(Oc3ccc(C(N)=O)cc3F)cc2)c1 [ATICAPRANT],inactive,inactive,inactive,0.0227,,0.000949,0.000813,24,175,0.11,135,21,0.0174,
Oc1ccc2c3c1O[C@H]1c4[nH]c5c(c4C[C@@]4(O)[C@@H](C2)N(CC2CC2)CC[C@]314)C[C@@]1(O)[C@H]2Cc3ccc(O)c4c3[C@@]1(CCN2CC1CC1)[C@H]5O4,inactive,inactive,inactive,,,,,,,,,,,
NC(=O)c1ccc(Oc2ccc(CN3CCCC3c3cccnc3)cc2)nc1 (racemic),inactive,inactive,inactive,0.0396,> 0.5,0.00149,0.00589,27,> 330,0.407,69,19,0.11,SUV (Striatum [17]): 13%; Ratio (Nucleic Acid [18]): 2.2
NC(=O)c1ccc(Oc2ccc(CN3CCCC3c3cccc(F)c3)cc2)c(F)c1 (racemic),inactive,inactive,inactive,0.0411,0.187,0.000617,0.00352,67,303,0.525,149,18,0.0635,
CC(C)[C@@H](CN1CC[C@@](C)(c2cccc(O)c2)[C@@H](C)C1)NC(=O)[C@H]1Cc2ccc(O)cc2CN1C,inactive,inactive,inactive,0.0308,> 0.5,0.000153,0.000162,201,> 3200,0.619,3820,69,0.0112,SUV (Striatum [19]): 23%
NC(=O)c1ccc(Oc2ccc(CN3CCC[C@H]3c3cccc(F)c3)cc2)c(F)c1,inactive,inactive,inactive,0.0358,0.211,0.000565,0.00157,63,373,0.293,187,14,0.0213,ED50 (Rattus norvegicus [20]): 0.24 mg/kg; ED50 (Rattus norvegicus [21]): 0.06 mg/kg; ED50 (Rattus norvegicus [22]): 30 mg/kg; Ratio (Nucleic Acid [23]): 0.2
NC(=O)c1ccc(Oc2ccc(CN3CCC[C@@H]3c3cccc(F)c3)cc2)c(F)c1,inactive,inactive,inactive,> 0.5,> 0.5,0.0537,0.0887,> 9,> 9,> 1,> 5,> 5,> 0.5,
